Structures are written as SMILES.

We go through three compounds from ChEMBL document CHEMBL3525985, “Regiospecificity and stereospecificity of human UDP-glucuronosyltransferases in the glucuronidation of estriol, 16-epiestriol, 17-epiestriol, and 13-epiestradiol” (Drug Metab Dispos, 2013).

Holding throughout (type): ADME
In data set [1] the target is T1, UDP-glucuronosyltransferase 2A1 (Homo sapiens, UniProt P0DTE4).
T1 sequence (P0DTE4 whole entry): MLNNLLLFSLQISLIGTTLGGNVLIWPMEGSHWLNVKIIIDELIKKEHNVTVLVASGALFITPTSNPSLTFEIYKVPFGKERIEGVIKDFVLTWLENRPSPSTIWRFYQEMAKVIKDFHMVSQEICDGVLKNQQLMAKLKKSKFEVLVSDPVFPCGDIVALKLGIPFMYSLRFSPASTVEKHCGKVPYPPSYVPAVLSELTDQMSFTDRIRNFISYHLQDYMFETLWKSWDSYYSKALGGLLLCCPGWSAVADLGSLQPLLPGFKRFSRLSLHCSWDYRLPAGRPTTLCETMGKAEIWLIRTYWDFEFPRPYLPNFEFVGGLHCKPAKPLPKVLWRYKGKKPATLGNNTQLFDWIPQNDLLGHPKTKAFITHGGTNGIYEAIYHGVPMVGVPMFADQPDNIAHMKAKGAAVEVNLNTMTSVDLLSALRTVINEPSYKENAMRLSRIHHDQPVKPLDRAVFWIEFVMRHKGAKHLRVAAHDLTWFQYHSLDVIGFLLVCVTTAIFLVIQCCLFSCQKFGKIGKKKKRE
Put plainly: Drug metabolism assessed as recombinant human C-terminal His-tagged UGT2A1-mediated 17-epiestriol-17-glucuronide formation at 5 mg after 5 hrs by NMR spectroscopic analysis in presence of UDPGA.

Data set [2] concerns the target T2, UDP-glucuronosyltransferase 1A8 (Homo sapiens, UniProt Q9HAW9).
T2 sequence (Q9HAW9 whole entry): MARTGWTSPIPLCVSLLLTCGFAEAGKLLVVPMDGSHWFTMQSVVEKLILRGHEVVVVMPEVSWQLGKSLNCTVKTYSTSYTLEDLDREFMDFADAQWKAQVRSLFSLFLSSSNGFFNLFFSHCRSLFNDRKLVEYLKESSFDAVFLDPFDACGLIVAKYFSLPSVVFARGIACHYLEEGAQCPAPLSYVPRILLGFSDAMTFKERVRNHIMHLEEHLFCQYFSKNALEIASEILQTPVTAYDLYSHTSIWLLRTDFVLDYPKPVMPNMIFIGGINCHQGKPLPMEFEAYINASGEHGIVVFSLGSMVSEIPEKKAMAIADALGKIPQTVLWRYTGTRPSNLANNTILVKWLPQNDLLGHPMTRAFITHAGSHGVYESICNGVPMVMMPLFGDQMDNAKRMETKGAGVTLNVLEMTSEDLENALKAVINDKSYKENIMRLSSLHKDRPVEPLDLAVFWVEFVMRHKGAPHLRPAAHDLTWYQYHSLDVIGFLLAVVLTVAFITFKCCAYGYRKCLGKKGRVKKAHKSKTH
Put plainly: Drug metabolism assessed as recombinant human C-terminal His-tagged UGT1A8-mediated 16-epiestriol-3-glucuronide formation after 15 to 60 mins by Michaelis-Menten equation analysis in presence of UDPGA. The settings on record: recombinant enzyme.

The target of data set [3] is T1, UDP-glucuronosyltransferase 2A1. Briefly: Drug metabolism assessed as recombinant human C-terminal His-tagged UGT2A1-mediated 16-epiestriol-17-glucuronide formation at 200 uM after 15 to 60 mins by HPLC analysis in presence of UDPGA. To be noted: recombinant enzyme. A digest of the protocol:
(§1)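 Screening at a single substrate concentration of 200 μM, in triplicate. The reaction used 5 or 50 µg of UGT-enriched insect cell membranes in 50 mM phosphate pH 7.4 with 10 mM MgCl₂ and 5 mM UDPGA, 10% final DMSO. Incubation was 15–60 min at 37°C. Perchloric acid stopped the reaction and supernatants were analysed by HPLC. Controls lacked UDPGA. Rates were normalized to relative UGT expression level.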

Data set [4] deals with T3, UDP-glucuronosyltransferase 2B4 (Homo sapiens, UniProt P06133).
T3 sequence (P06133 whole entry): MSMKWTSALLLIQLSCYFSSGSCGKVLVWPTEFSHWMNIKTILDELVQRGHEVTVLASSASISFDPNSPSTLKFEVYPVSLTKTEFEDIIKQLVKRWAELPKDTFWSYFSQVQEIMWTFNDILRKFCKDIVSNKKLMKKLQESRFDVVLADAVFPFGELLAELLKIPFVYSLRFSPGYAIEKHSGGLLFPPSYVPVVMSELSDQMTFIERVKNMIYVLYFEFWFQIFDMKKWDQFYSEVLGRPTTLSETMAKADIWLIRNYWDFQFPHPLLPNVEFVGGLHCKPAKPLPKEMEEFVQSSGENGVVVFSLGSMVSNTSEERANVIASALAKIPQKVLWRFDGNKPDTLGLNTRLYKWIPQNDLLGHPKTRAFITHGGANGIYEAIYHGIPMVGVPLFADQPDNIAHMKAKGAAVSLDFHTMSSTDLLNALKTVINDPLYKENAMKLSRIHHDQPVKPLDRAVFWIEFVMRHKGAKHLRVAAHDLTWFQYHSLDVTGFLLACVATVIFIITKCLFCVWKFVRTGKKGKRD
Put plainly: Drug metabolism assessed as recombinant human C-terminal His-tagged UGT2B4-mediated 13-epiestradiol-17-glucuronide formation at 200 uM after 15 to 60 mins by HPLC analysis in presence of UDPGA. To be noted: recombinant enzyme. An outline of the steps:
as §1

Data set [5] addresses T4, UDP-glucuronosyltransferase 2B7 (Homo sapiens, UniProt P16662).
T4 sequence (P16662 whole entry): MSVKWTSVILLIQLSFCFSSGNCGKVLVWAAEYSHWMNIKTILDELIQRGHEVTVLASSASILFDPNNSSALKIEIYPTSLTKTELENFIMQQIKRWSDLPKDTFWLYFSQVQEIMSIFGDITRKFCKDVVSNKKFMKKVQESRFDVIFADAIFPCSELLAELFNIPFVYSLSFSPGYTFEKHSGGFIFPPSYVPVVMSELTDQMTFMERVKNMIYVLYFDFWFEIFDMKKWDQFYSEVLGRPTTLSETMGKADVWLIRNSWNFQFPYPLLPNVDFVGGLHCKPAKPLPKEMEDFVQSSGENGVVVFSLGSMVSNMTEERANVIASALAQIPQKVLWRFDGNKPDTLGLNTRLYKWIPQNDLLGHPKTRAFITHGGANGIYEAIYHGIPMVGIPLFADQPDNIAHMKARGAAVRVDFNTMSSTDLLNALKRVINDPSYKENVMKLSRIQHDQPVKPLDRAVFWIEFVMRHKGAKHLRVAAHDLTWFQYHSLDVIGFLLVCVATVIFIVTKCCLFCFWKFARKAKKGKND
Put plainly: Drug metabolism assessed as recombinant human C-terminal His-tagged UGT2B7-mediated 13-epiestradiol-17-glucuronide formation at 200 uM after 15 to 60 mins by HPLC analysis in presence of UDPGA. To be noted: recombinant enzyme. A digest of the protocol:
as §1

Turning to `C[C@]12CC[C@@H]3c4ccc(O)cc4CC[C@H]3[C@@H]1C[C@@H](O)[C@H]2O`, the Drug metabolism result in data set [1] is listed as “metabolite_detected”.
As for `C[C@]12CC[C@@H]3c4ccc(O)cc4CC[C@H]3[C@@H]1C[C@H](O)[C@@H]2O` [EPIESTRIOL], the Drug metabolism in data set [2] is reported as 0.5 pmol/min/mg; in data set [3] it was “metabolite_detected”.
On to `C[C@@]12CC[C@@H]3c4ccc(O)cc4CC[C@H]3[C@@H]1CC[C@@H]2O`, for which the Drug metabolism result in data set [4] and in data set [5] was “metabolite_detected” throughout.
